The text below walks through data of ChEMBL document CHEMBL3822452, “Polyphenolic compounds with anti-tumour potential from Corchorus olitorius (L.) Tiliaceae, a Nigerian leaf vegetable” (2016).

Test [1] concerns HeLa. Put plainly: Cytotoxicity against human HeLa cells assessed as cell viability at 800 uM after 48 hrs by alamar blue assay relative to control. In kind it is functional. The conditions noted are these: read-out: Activity. In a few lines:
(§1)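 HeLa cells in MEM with 10% FBS, 1% NEAA, 2 mM glutamine and 1% antibiotic-antimycotic were seeded at 1 x 10^5 cells/ml and grown 24 h at 37°C, 5% CO2. They were exposed 48 h to compound serially diluted in growth medium, in duplicate wells. Alamar Blue was added for 3 h, then 30 min at room temperature, and fluorescence read at ex 544/em 590 nm. Values are % of DMSO-only control, means ± SEM, with ANOVA and Dunnett's test.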

The test system of test [2] is HeLa. Put plainly: Cytotoxicity against human HeLa cells assessed as cell viability at 1600 uM after 48 hrs by alamar blue assay relative to control. The following applies: read-out: Activity. The class given is functional. In a few lines: as §1
Background: Alamar Blue is a resazurin reagent that responds to reducing activity.

A further test has as its system NCI-H460. Description: Cytotoxicity against human H460 cells assessed as reduction in cell viability after 48 hrs by alamar blue assay. In kind it is functional, cell-based.
In a further test the test system is PC-3. Put plainly: Cytotoxicity against human PC3 cells assessed as reduction in cell viability after 48 hrs by alamar blue assay. The class given is functional, cell-based.
Test [3] has as its system HeLa. Put plainly: Cytotoxicity against human HeLa cells assessed as loss of cells after 48 hrs by inverted microscopic analysis. In kind it is functional, cell-based. In a few lines:
(§2)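 HeLa cultures were treated 48 h with increasing compound concentrations in growth medium, with controls given growth medium only. Bright-field images were then taken on an inverted microscope at x10 and examined for cell loss and rounding of remaining cells.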

Test [4] concerns HeLa. Description: Cytotoxicity against human HeLa cells assessed as cell rounding after 48 hrs by inverted microscopic analysis. The class given is functional, cell-based. A digest of the protocol: as §2

Activity calls are given as the source filed them. The calls are words filed in the database; no cut-off is given here.

As to `COC(=O)[C@@]1(OC(=O)/C=C/c2ccc(O)c(O)c2)C[C@@H](O)[C@@H](OC(=O)/C=C/c2ccc(O)c(O)c2)[C@H](OC(=O)/C=C/c2ccc(O)c(O)c2)C1`, the viability at 800 µM with HeLa [1] is 71%. Also, in the test with HeLa [2], the viability at 1600 µM came out at 19.6%. Also, the outcome in the test with NCI-H460 and with PC-3 was inactive. In addition, the Activity entry with HeLa [3] and in the test on HeLa [4] was “Dose-dependent effect” each time.
For the molecule `COc1cc(/C=C/C(=O)OC(=O)/C=C/c2ccc(O)c(OC)c2)ccc1O`, the viability at 800 µM with HeLa [1] is 22.3%. Also, in the test on HeLa [2], the viability at 1600 µM stood at 5.3%. Further, the result in the test with NCI-H460 and with PC-3 was inactive. Further, the Activity entry with HeLa [3] and with HeLa [4] was “Dose-dependent effect” in each case.
